Measured values as given in publication PMC9989852 (Food and chemical toxicology : an international journal …, 2022).
Several values for one entry are separate records, joined by “and”; a condition that tells them apart may be missing. Equal entries are not always repeated.

How the values were obtained:
ear pinna [1] = experiment: Skin; assay type: in vivo, B6C3F1 mice; conditions: dermal, 28 days
In short: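 Female B6C3F1 mice (5/group) received 25 μl/ear daily to the dorsal ears in acetone. About 24 h after the last dose, tissues went into RPMI: both auricular dLNs, half spleen and one ear pinna. Single-cell suspensions were acquired on an LSR II, with populations gated per supplemental strategy and FMO gating controls. Results are mean ± SE, n=5, by one-way ANOVA.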

ear pinna [2] = experiment: Ear; assay type: in vivo, B6C3F1 mice; conditions: dermal, 28 days, mice affected of 5
In short: (§1)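 Female B6C3F1 mice (5/group) received 25 μl/ear on the dorsal ear surfaces daily, with acetone as vehicle. Tissues were formalin-fixed about 24 h after the last dose: liver remainder, half spleen, right kidney and half ear pinna. Sections were paraffin-embedded, cut at 5 μm and stained with H&E. A veterinary pathologist read them per STP guideline and graded 1 (minimal) to 5 (severe) by extent.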

kidney, spleen = experiment: Kidney and spleen histopathology after 28-day dermal exposure; assay type: in vivo, B6C3F1 mice; conditions: 1.25–5%, 28 days, data not shown
In short: as §1

[3] = PFAS concentration in serum; assay type: in vivo, B6C3F1 mice; conditions: 1.25%–5%, dermal, 28 days
In short: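 Serum came by cardiac puncture about 24 h after the final daily ear dose (25 μl/ear, acetone vehicle; female B6C3F1 mice). Samples underwent solid-phase extraction and LC/MS/MS. Short-chain analytes were quantified as linear isomer only; the legacy comparator was quantified as linear plus branched. Data are mean ± SE of 4–5 mice, one-way ANOVA with Dunnett's vs vehicle.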

B6C3F1 mice = experiment: Serum chemistries after 28-day dermal exposure; assay type: in vivo; conditions: 28 days
In short: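 Female B6C3F1 mice received daily dorsal ear application (25 μl/ear, acetone vehicle). About 24 h after the last dose, blood was taken by cardiac puncture. Serum was separated by centrifugation and stored at −20 °C. ALKP, BUN, glucose and cholesterol were read on a Catalyst DX analyzer. Data are mean ± SE of 4–5 mice, ANOVA with Dunnett's; ALKP was also tested by linear regression (p < 0.05).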

In the case of O=C(O)C(F)(F)C(F)(F)C(F)(F)C(F)(F)C(F)(F)C(F)(F)F [PFHpA, Perfluoroheptanoic acid], the “Ear CD4^+ cell number” value (ear pinna [1]; 1.25%) was 1.49 ± 0.38 × 10^3, the “Ear CD4^+ frequency” value (ear pinna [1]; 1.25%) was 1.78 ± 0.19% and the “Ear CD8^+ cell number” value (ear pinna [1]; 1.25%) was 0.79 ± 0.14 × 10^2. For the same compound, the “Ear CD8^+ frequency” value (ear pinna [1]; 1.25%) was 0.11 ± 0.03%, the “Ear CD45^+ cell number” value (ear pinna [1]; 1.25%) was 8.01 ± 1.58 × 10^4 and the “Ear CD45^+ frequency” value (ear pinna [1]; 1.25%) was 8.04 ± 1.11%. The “Ear CD lib- F4/80+ DCs cell number” value (ear pinna [1]; 1.25%) was 5.44 ± 0.94 × 10^2, the “Ear CDllb + F4/80+ DCs cell number” value (ear pinna [1]; 1.25%) was 4.52 ± 0.98 × 10^2 and the “Ear CDllb- F4/80+ DCs frequency” value (ear pinna [1]; 1.25%) was 0.70 ± 0.05%. For the same compound, the “Ear CDllb- F4/80-DCs cell number” value (ear pinna [1]; 1.25%) was 1.12 ± 0.29 × 10^3, the “Ear CDllb- F4/80-DCs frequency” value (ear pinna [1]; 1.25%) was 1.34 ± 0.16 % and the “Ear Dendritic Cells cell number” value (ear pinna [1]; 1.25%) was 2.18 ± 0.47 × 10^3. For the same compound, the “Ear Dendritic Cells frequency” value (ear pinna [1]; 1.25%) was 2.69 ± 0.15%, the “Ear Eosinophils cell number” value (ear pinna [1]; 1.25%) was 1.41 ± 0.42 × 10^3 and the “Ear Eosinophils frequency” value (ear pinna [1]; 1.25%) was 1.60 ± 0.26%. The “Ear NK cell number” value (ear pinna [1]; 1.25%) was 3.89 ± 0.91 × 10^2, the “Ear NK frequency” value (ear pinna [1]; 1.25%) was 0.48 ± 0.04% and the “Ear Neutrophils cell number” value (ear pinna [1]; 1.25%) was 1.59 ± 0.24 × 10^2. The “Ear Neutrophils frequency” value (ear pinna [1]; 1.25%) was 0.21 ± 0.02%, the “Ear Total Cellularity” value (ear pinna [1]; 1.25%) was 0.96 ± 0.08 × 10^6 and the “Ear CD8^+ cell number” value (ear pinna [1]; 2.5%) was 1.77 ± 0.27 × 10^2. The “Ear CD8^+ frequency” value (ear pinna [1]; 2.5%) was 0.16 ± 0.01%, the “Ear CD lib- F4/80+ DCs cell number” value (ear pinna [1]; 2.5%) was 7.95 ± 0.98 × 10^2 and the “Ear CDllb + F4/80+ DCs cell number” value (ear pinna [1]; 2.5%) was 13.00 ± 2.97 × 10^2. For the same compound, the “Ear CDllb + F4/80+ DCs frequency” value (ear pinna [1]; 2.5%) was 1.13 ± 0.12 %, the “Ear CDllb- F4/80+ DCs frequency” value (ear pinna [1]; 2.5%) was 0.75 ± 0.08 % and the “Ear CDllb- F4/80-DCs cell number” value (ear pinna [1]; 2.5%) was 2.42 ± 0.45 × 10^3. For the same compound, the “Ear Dendritic Cells frequency” value (ear pinna [1]; 2.5%) was 4.21 ± 0.26 %, the “Ear Eosinophils cell number” value (ear pinna [1]; 2.5%) was 5.54 ± 1.71 × 10^3 and the “Ear Eosinophils frequency” value (ear pinna [1]; 2.5%) was 4.57 ± 0.96 %. The “Ear NK cell number” value (ear pinna [1]; 2.5%) was 7.43 ± 1.69 × 10^2, the “Ear NK frequency” value (ear pinna [1]; 2.5%) was 0.66 ± 0.08% and the “Ear Neutrophils cell number” value (ear pinna [1]; 2.5%) was 2.48 ± 0.43 × 10^2. For the same compound, the “Ear CD4^+ cell number” value (ear pinna [1]; 5%) was 6.06 ± 0.33 × 10^3, the “Ear CD4^+ frequency” value (ear pinna [1]; 5%) was 4.18 ± 0.24 % and the “Ear CD8^+ cell number” value (ear pinna [1]; 5%) was 2.81 ± 0.39 × 10^2. The “Ear CD8^+ frequency” value (ear pinna [1]; 5%) was 0.20 ± 0.03 %, the “Ear CD45^+ cell number” value (ear pinna [1]; 5%) was 14.60 ± 0.67 × 10^4 and the “Ear CD45^+ frequency” value (ear pinna [1]; 5%) was 12.38 ± 0.81%. The “Ear CD lib- F4/80+ DCs cell number” value (ear pinna [1]; 5%) was 14.50 ± 0.97 × 10^2, the “Ear CDllb + F4/80+ DCs cell number” value (ear pinna [1]; 5%) was 18.90 ± 1.84 × 10^2 and the “Ear CDllb + F4/80+ DCs frequency” value (ear pinna [1]; 5%) was 1.31 ± 0.14 %. The “Ear CDllb- F4/80+ DCs frequency” value (ear pinna [1]; 5%) was 1.00 ± 0.07 %, the “Ear CDllb- F4/80-DCs cell number” value (ear pinna [1]; 5%) was 3.38 ± 0.19 × 10^3 and the “Ear CDllb- F4/80-DCs frequency” value (ear pinna [1]; 5%) was 2.32 ± 0.03%. The “Ear Dendritic Cells cell number” value (ear pinna [1]; 5%) was 7.25 ± 0.31 × 10^3, the “Ear Dendritic Cells frequency” value (ear pinna [1]; 5%) was 4.99 ± 0.15 % and the “Ear Eosinophils cell number” value (ear pinna [1]; 5%) was 6.45 ± 1.12 × 10^3. For the same compound, the “Ear Eosinophils frequency” value (ear pinna [1]; 5%) was 4.36 ± 0.63 %, the “Ear NK cell number” value (ear pinna [1]; 5%) was 7.96 ± 0.70 × 10^2 and the “Ear NK frequency” value (ear pinna [1]; 5%) was 0.56 ± 0.07%. For the same compound, the “Ear Neutrophils cell number” value (ear pinna [1]; 5%) was 7.10 ± 1.15 × 10^2, the “Ear Neutrophils frequency” value (ear pinna [1]; 5%) was 0.49 ± 0.07 % and the “Ear Total Cellularity” value (ear pinna [1]; 5%) was 1.19 ± 0.08 × 10^6. The “Ear: Degeneration/regeneration, cartilage, focal, Mild (incidence)” value (ear pinna [2]; 1.25%) was 0, the “Ear: Fibrosis, dermis, focal, Minimal (incidence)” value (from here on “Ear: Fibrosis, dermis, focal”) (ear pinna [2]; 1.25%) was 0 and the “Ear: Hyperkeratosis, epidermis, focal, Mild (incidence)” value (shortened to “Ear: Hyperkeratosis … Mild (incidence)”) (ear pinna [2]; 1.25%) was 0. For the same compound, the “Ear: Hyperkeratosis, epidermis, focal, Minimal (incidence)” value (ear pinna [2]; 1.25%) was 0, the “Ear: Hyperplasia, epidermis, focal, Mild (incidence)” value (from here on “Ear: Hyperplasia … Mild (incidence)”) (ear pinna [2]; 1.25%) was 0 and the “Ear: Hyperplasia, epidermis, focal, Minimal (incidence)” value (from here on “Ear: Hyperplasia … Minimal (incidence)”) (ear pinna [2]; 1.25%) was 0. For the same compound, the “Ear: Inflammation, mixed cell, dermis, Minimal (incidence)” value (“Ear: Inflammation, mixed cell, dermis” for short) (ear pinna [2]; 1.25%) was 0, the “Ear: Inflammation, mononuclear cell, dermis, Minimal (incidence)” value (“Ear: Inflammation, mononuclear cell” below) (ear pinna [2]; 1.25%) was 0 and the “Ear: Necrosis, epidermis, multifocal, Minimal (incidence)” value (“Ear: Necrosis, epidermis, multifocal” for short) (ear pinna [2]; 1.25%) was 0. The “Ear: Degeneration/regeneration, cartilage, focal, Mild (incidence)” value (ear pinna [2]; 2.5%) was 0, the “Ear: Fibrosis, dermis, focal” value (ear pinna [2]; 2.5%) was 0 and the “Ear: Hyperkeratosis … Mild (incidence)” value (ear pinna [2]; 2.5%) was 0. The “Ear: Hyperkeratosis, epidermis, focal, Minimal (incidence)” value (ear pinna [2]; 2.5%) was 0, the “Ear: Hyperplasia … Mild (incidence)” value (ear pinna [2]; 2.5%) was 0 and the “Ear: Hyperplasia … Minimal (incidence)” value (ear pinna [2]; 2.5%) was 2/5 and 2. For the same compound, the “Ear: Inflammation, mixed cell, dermis” value (ear pinna [2]; 2.5%) was 0, the “Ear: Inflammation, mononuclear cell” value (ear pinna [2]; 2.5%) was 0 and the “Ear: Necrosis, epidermis, multifocal” value (ear pinna [2]; 2.5%) was 0. The “Ear: Fibrosis, dermis, focal” value (ear pinna [2]; 5%) was 0, the “Ear: Hyperkeratosis … Mild (incidence)” value (ear pinna [2]; 5%) was 0 and the “Ear: Hyperkeratosis, epidermis, focal, Minimal (incidence)” value (ear pinna [2]; 5%) was 4/5 and 4. For the same compound, the “Ear: Hyperplasia … Mild (incidence)” value (ear pinna [2]; 5%) was 1/4 and 1, the “Ear: Hyperplasia … Minimal (incidence)” value (ear pinna [2]; 5%) was 4/5 and 4 and the “Ear: Inflammation, mixed cell, dermis” value (ear pinna [2]; 5%) was 1. For the same compound, the “Ear: Inflammation, mononuclear cell” value (ear pinna [2]; 5%) was 1, the “Ear: Necrosis, epidermis, multifocal” value (ear pinna [2]; 5%) was 0 and the “microscopic observations in the kidney or the spleen” value (kidney, spleen) was “No PFPeA, PFHxA, or PFHpA-related microscopic observations”. The “PFAS serum concentration vs vehicle” value [3] was “significant increase”, the “serum ALKP” value (B6C3F1 mice; 1.25–5%, linear regression p < 0.05, not significant via ANOVA) was “significant linear regression increase” and the “serum glucose, increase compared to vehicle control” value (B6C3F1 mice; 5%) was 30%. The “serum urea nitrogen (BUN), decrease” value (B6C3F1 mice; 5%) was 30% and the “serum alanine aminotransferase (ALT)” value (B6C3F1 mice; any concentration, data not shown) was “No change”.
